# Experimental data from ChEMBL document CHEMBL1275524, “Activities of antifungal agents against yeasts and filamentous fungi: assessment according to the methodology of the European Committee on Antimicrobial Susceptibility Testing” (2008).
# How the values were obtained:
# Candida albicans [1] = assay: Antifungal activity against Candida albicans; type: functional
# Procedure, shortened: (§1)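 Broth microdilution in flat-bottom plates in RPMI 1640 with 2% glucose; inoculum 0.5 × 105 to 2.5 × 10^5 CFU/ml. MICs were read spectrophotometrically at 24 h. AMB endpoint: ≥90% growth reduction vs drug-free control well. Azole and CPF endpoint: 50% reduction in optical density. MFC was taken as the lowest concentration giving 99% killing.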
# Nakaseomyces glabratus [2] = assay: Antifungal activity against Candida glabrata; type: functional; procedure, shortened: as §1
# Candida parapsilosis [3] = assay: Antifungal activity against Candida parapsilosis; type: functional; settings: Lodderomyces parapsilosis; procedure, shortened: as §1
# Pichia kudriavzevii [4] = assay: Antifungal activity against Candida krusei; type: functional
# Procedure, shortened: (§2)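 EUCAST broth microdilution for yeasts in flat-bottom plates, RPMI 1640 with 2% glucose, inoculum 0.5 × 105 to 2.5 × 10^5 CFU/ml. […] MFC is the lowest concentration giving 99% killing.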
# Clavispora lusitaniae [5] = assay: Antifungal activity against Candida lusitaniae; type: functional; procedure, shortened: as §1
# Candida tropicalis [6] = assay: Antifungal activity against Candida tropicalis; type: functional; procedure, shortened: as §1
# [7] = test system: Meyerozyma guilliermondii; assay: Antifungal activity against Candida guilliermondii; type: functional; procedure, shortened: as §1
# Saccharomyces cerevisiae [8] = assay: Antifungal activity against Saccharomyces cerevisiae; type: functional
# Procedure, shortened: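 Broth microdilution following EUCAST for fermentative yeasts, in flat-bottom plates with RPMI 1640 plus 2% glucose. Inoculum was 0.5 × 10^5 to 2.5 × 10^5 CFU/ml. End points were read spectrophotometrically at 24 h: ≥90% growth reduction versus a drug-free control for amphotericin B, and 50% OD reduction for azoles and caspofungin. MFC was the lowest concentration giving 99% killing.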
# [9] = Antifungal activity against Cryptococcus neoformans var. neoformans; type: functional; settings: Cryptococcus deneoformans
# Procedure, shortened: (§3)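 EUCAST yeast microdilution, modified for nonfermentative yeasts: plates were sealed and agitated at 350 rpm and 30°C for 48 h.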
# Cryptococcus gattii [10] = assay: Antifungal activity against Cryptococcus neoformans var. gattii; type: functional, Cryptococcus bacillisporus; procedure, shortened: as §3
# Trichosporon inkin [11] = assay: Antifungal activity against Trichosporon inkin; type: functional
# Procedure, shortened: (§4)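 Nonfermentative yeasts were tested by the EUCAST microdilution recommendations with one change: plates were sealed and agitated at 350 rpm and 30°C for 48 h.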
# Trichosporon asahii [12] = assay: Antifungal activity against Trichosporon asahii; type: functional; procedure, shortened: as §4
# Geotrichum candidum [13] = assay: Antifungal activity against Geotrichum candidum; type: functional
# Aspergillus fumigatus [14] = assay: Antifungal activity against Aspergillus fumigatus; type: functional
# Aspergillus terreus [15] = assay: Antifungal activity against Aspergillus terreus; type: functional
# Aspergillus flavus [16] = assay: Antifungal activity against Aspergillus flavus; type: functional
# Aspergillus niger [17] = assay: Antifungal activity against Aspergillus niger; type: functional
# Rhizomucor = assay: Antifungal activity against Rhizomucor species; type: functional
# Lichtheimia corymbifera [18] = assay: Antifungal activity against Absidia corymbifera; type: functional
# Absidia = assay: Antifungal activity against Absidia species; type: functional
# [19] = Antifungal activity against Rhizopus microsporus var. oligosporus; type: functional
# Procedure, shortened: (§5)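 Broth microdilution following the EUCAST reference procedure for spore-forming moulds, in flat-bottom plates with RPMI 1640 plus 2% glucose. Inoculum was 2 × 10^5 to 5 × 10^5 CFU/ml. MICs were read visually at 24 and 48 h as 100% growth reduction versus a drug-free control for polyenes and azoles. MEC was used for caspofungin. Tests were run in duplicate and repeated twice.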
# Rhizopus arrhizus [20] = assay: Antifungal activity against Rhizopus oryzae; type: functional; procedure, shortened: as §5
# Rhizopus = assay: Antifungal activity against Rhizopus species; type: functional; procedure, shortened: as §5
# Mucor hiemalis = assay: Antifungal activity against Mucor hiemalis; type: functional
# Mucor [21] = assay: Antifungal activity against Mucor species; type: functional
# Cunninghamella [22] = assay: Antifungal activity against Cunninghamella species; type: functional
# Lomentospora prolificans = assay: Antifungal activity against Scedosporium prolificans; type: functional; procedure, shortened: as §5
# Scedosporium apiospermum [23] = assay: Antifungal activity against Scedosporium apiospermum; type: functional; procedure, shortened: as §5
# Talaromyces marneffei [24] = assay: Antifungal activity against Penicillium marneffei; type: functional
# Penicillium sp. [25] = assay: Antifungal activity against Penicillium species; type: functional
# Fusarium solani [26] = assay: Antifungal activity against Fusarium solani; type: functional
# Fusarium oxysporum [27] = assay: Antifungal activity against Fusarium oxysporum; type: functional
# Sporothrix schenckii [28] = assay: Antifungal activity against Sporothrix schenckii; type: functional; procedure, shortened: as §5
# Curvularia lunata [29] = assay: Antifungal activity against Curvularia lunata; type: functional
# Curvularia australiensis [30] = assay: Antifungal activity against Bipolaris australiensis; type: functional
# Procedure, shortened: (§6)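 Dematiaceous fungi were tested by the EUCAST spore-forming mold reference procedure: flat-bottom microdilution plates, RPMI 1640 plus 2% glucose, inoculum 2 × 105 to 5 × 10^5 CFU/ml. Endpoints were read visually at 24 and 48 h. Polyenes and azoles: 100% growth reduction vs drug-free control. CPF: minimum effective concentration. Run in duplicate and repeated twice.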
# [31] = Antifungal activity against Rhinocladiella aquaspersa; type: functional; procedure, shortened: as §6
# Candida albicans [32] = assay: Antifungal activity against Candida albicans by EUCAST method; type: functional; procedure, shortened: as §1
# Nakaseomyces glabratus [33] = assay: Antifungal activity against Candida glabrata by EUCAST method; type: functional; procedure, shortened: as §1
# Candida parapsilosis [34] = assay: Antifungal activity against Candida parapsilosis by EUCAST method; type: functional; settings: Lodderomyces parapsilosis; procedure, shortened: as §1
# Pichia kudriavzevii [35] = assay: Antifungal activity against Candida krusei by EUCAST method; type: functional; procedure, shortened: as §1
# Clavispora lusitaniae [36] = assay: Antifungal activity against Candida lusitaniae by EUCAST method; type: functional; procedure, shortened: as §1
# Candida tropicalis [37] = assay: Antifungal activity against Candida tropicalis by EUCAST method; type: functional; procedure, shortened: as §1
# [38] = test system: Meyerozyma guilliermondii; assay: Antifungal activity against Candida guilliermondii by EUCAST method; type: functional; procedure, shortened: as §1
# Saccharomyces cerevisiae [39] = assay: Antifungal activity against Saccharomyces cerevisiae by EUCAST method; type: functional; procedure, shortened: as §2
# [40] = Antifungal activity against Cryptococcus neoformans var. neoformans by EUCAST method; type: functional; settings: Cryptococcus deneoformans; procedure, shortened: as §3
# Cryptococcus gattii [41] = assay: Antifungal activity against Cryptococcus neoformans var. gattii by EUCAST method; type: functional, Cryptococcus bacillisporus; procedure, shortened: as §3
# Trichosporon inkin [42] = assay: Antifungal activity against Trichosporon inkin by EUCAST method; type: functional; procedure, shortened: as §4
# Trichosporon asahii [43] = assay: Antifungal activity against Trichosporon asahii by EUCAST method; type: functional; procedure, shortened: as §4
# Geotrichum candidum [44] = assay: Antifungal activity against Geotrichum candidum by EUCAST method; type: functional
# Aspergillus fumigatus [45] = assay: Antifungal activity against Aspergillus fumigatus by EUCAST method; type: functional
# Aspergillus terreus [46] = assay: Antifungal activity against Aspergillus terreus by EUCAST method; type: functional
# Aspergillus flavus [47] = assay: Antifungal activity against Aspergillus flavus by EUCAST method; type: functional
# Aspergillus niger [48] = assay: Antifungal activity against Aspergillus niger by EUCAST method; type: functional
# Lichtheimia corymbifera [49] = assay: Antifungal activity against Absidia corymbifera by EUCAST method; type: functional
# Rhizopus arrhizus [50] = assay: Antifungal activity against Rhizopus oryzae by EUCAST method; type: functional; procedure, shortened: as §5
# Mucor [51] = assay: Antifungal activity against Mucor species by EUCAST method; type: functional
# Cunninghamella [52] = assay: Antifungal activity against Cunninghamella species by EUCAST method; type: functional
# Scedosporium apiospermum [53] = assay: Antifungal activity against Scedosporium apiospermum by EUCAST method; type: functional; procedure, shortened: as §5
# Talaromyces marneffei [54] = assay: Antifungal activity against Penicillium marneffei by EUCAST method; type: functional
# Penicillium sp. [55] = assay: Antifungal activity against Penicillium species by EUCAST method; type: functional
# Fusarium solani [56] = assay: Antifungal activity against Fusarium solani by EUCAST method; type: functional
# Fusarium oxysporum [57] = assay: Antifungal activity against Fusarium oxysporum by EUCAST method; type: functional
# Sporothrix schenckii [58] = assay: Antifungal activity against Sporothrix schenckii by EUCAST method; type: functional; procedure, shortened: as §5
# Curvularia lunata [59] = assay: Antifungal activity against Curvularia lunata by EUCAST method; type: functional; procedure, shortened: as §6
# Curvularia australiensis [60] = assay: Antifungal activity against Bipolaris australiensis by EUCAST method; type: functional; procedure, shortened: as §6
# [61] = Antifungal activity against Rhinocladiella aquaspersa by EUCAST method; type: functional; procedure, shortened: as §6
structure (smiles),measurement,setting,value
CCC(C)n1ncn(-c2ccc(N3CCN(c4ccc(OCC5COC(Cn6cncn6)(c6ccc(Cl)cc6Cl)O5)cc4)CC3)cc2)c1=O (stereo unspecified) [ITRACONAZOLE],MFC,Candida albicans [1],0.06 µg/mL
same,MFC,Nakaseomyces glabratus [2],> 4 µg/mL
same,MFC,Candida parapsilosis [3],0.06 µg/mL
same,MFC,Pichia kudriavzevii [4],0.5 µg/mL
same,MFC,Clavispora lusitaniae [5],0.25 µg/mL
same,MFC,Candida tropicalis [6],> 0.25 µg/mL
same,MFC,[7],2 µg/mL
same,MFC,Saccharomyces cerevisiae [8],> 4 µg/mL
same,MFC,[9],0.5 µg/mL
same,MFC,Cryptococcus gattii [10],0.5 µg/mL
same,MFC,Trichosporon inkin [11],0.25 µg/mL
same,MFC,Trichosporon asahii [12],> 4 µg/mL
same,MFC,Geotrichum candidum [13],> 8 µg/mL
same,MFC,Aspergillus fumigatus [14],2 µg/mL
same,MFC,Aspergillus terreus [15],0.5 µg/mL
same,MFC,Aspergillus flavus [16],0.5 µg/mL
same,MFC,Aspergillus niger [17],> 4 µg/mL
same,MFC,Rhizomucor,> 2 µg/mL
same,MFC,Lichtheimia corymbifera [18],> 2 µg/mL
same,MFC,Absidia,> 2 µg/mL
same,MFC,[19],> 8 µg/mL
same,MFC,Rhizopus arrhizus [20],> 8 µg/mL
same,MFC,Rhizopus,> 4 µg/mL
same,MFC,Mucor hiemalis,> 8 µg/mL
same,MFC,Mucor [21],> 4 µg/mL
same,MFC,Cunninghamella [22],4 µg/mL
same,MFC,Lomentospora prolificans,> 8 µg/mL
same,MFC,Scedosporium apiospermum [23],> 4 µg/mL
same,MFC,Talaromyces marneffei [24],0.25 µg/mL
same,MFC,Penicillium sp. [25],> 2 µg/mL
same,MFC,Fusarium solani [26],> 8 µg/mL
same,MFC,Fusarium oxysporum [27],0.25 µg/mL
same,MFC,Sporothrix schenckii [28],0.5 µg/mL
same,MFC,Curvularia lunata [29],0.5 µg/mL
same,MFC,Curvularia australiensis [30],0.5 µg/mL
same,MFC,[31],0.5 µg/mL
same,MIC,Candida albicans [32],0.23 µg/mL
same,MIC,Nakaseomyces glabratus [33],0.83 µg/mL
same,MIC,Candida parapsilosis [34],0.32 µg/mL
same,MIC,Pichia kudriavzevii [35],1.1 µg/mL
same,MIC,Clavispora lusitaniae [36],0.07 µg/mL
same,MIC,Candida tropicalis [37],0.56 µg/mL
same,MIC,[38],0.87 µg/mL
same,MIC,Saccharomyces cerevisiae [39],2 µg/mL
same,MIC,[40],0.11 µg/mL
same,MIC,Cryptococcus gattii [41],0.22 µg/mL
same,MIC,Trichosporon inkin [42],0.21 µg/mL
same,MIC,Trichosporon asahii [43],0.17 µg/mL
same,MIC,Geotrichum candidum [44],1.45 µg/mL
same,MIC,Aspergillus fumigatus [45],0.46 µg/mL
same,MIC,Aspergillus terreus [46],0.58 µg/mL
same,MIC,Aspergillus flavus [47],0.59 µg/mL
same,MIC,Aspergillus niger [48],0.98 µg/mL
same,MIC,Lichtheimia corymbifera [49],2.5 µg/mL
same,MIC,Rhizopus arrhizus [50],4 µg/mL
same,MIC,Mucor [51],4.36 µg/mL
same,MIC,Cunninghamella [52],1.75 µg/mL
same,MIC,Scedosporium apiospermum [53],2.66 µg/mL
same,MIC,Talaromyces marneffei [54],0.25 µg/mL
same,MIC,Penicillium sp. [55],4.25 µg/mL
same,MIC,Fusarium solani [56],6 µg/mL
same,MIC,Fusarium oxysporum [57],4.5 µg/mL
same,MIC,Sporothrix schenckii [58],0.12 µg/mL
same,MIC,Curvularia lunata [59],0.03 µg/mL
same,MIC,Curvularia australiensis [60],0.12 µg/mL
same,MIC,[61],0.12 µg/mL
